Test results published in ChEMBL document CHEMBL3102735, “Enhancing the pharmacodynamic profile of a class of selective COX-2 inhibiting nitric oxide donors” (Bioorg Med Chem, 2014).
In brackets after ≈: the same amount, converted by molar mass.

Assays:
[1] = Stability of the compound in phosphate buffer saline assessed as compound remaining at pH 7.4 after 60 mins by LC-MS/MS analysis; format: physicochemical; conditions: read-out: Stability
Summary of the method: (§1)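 1 mM DMSO stock added to 0.01 M PBS (pH 7.4) or 0.05 M simulated gastric fluid without pepsin (pH 1.5 with HCl); incubated in hybridisation oven; aliquots at 0, 30, 60, 120 min quenched with ice-cold acetonitrile containing internal standard; parent remaining (%) measured.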

Liver [2] = assay: Induction of nitric oxide production in Wistar rat liver homogenate assessed as nitrate level at 1 mM after 1 to 150 mins; format: functional, tissue-based
[3] = Metabolic stability in Sprague-Dawley rat plasma assessed as compound remaining after 60 mins by LC-MS/MS analysis; format: ADME, cell-free; conditions: read-out: Stability
Summary of the method: (§2)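 Compound (12 µL of 1 mM DMSO solution into 588 µL medium) incubated in PBS pH 7.4, pepsin-free SGF pH 1.5, or EDTA rat plasma. Aliquots taken at 0, 30, 60, 120 min and quenched with ice-cold acetonitrile containing internal standard; parent remaining as percent.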

[4] = Solubility of the compound in simulated gastric fluid at pH 1.5 after 90 mins by HPLC analysis; format: ADME
Summary of the method: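 DMSO stock (20 mM) diluted 2 µL into 198 µL PBS 0.01 M pH 7.4 or pepsin-free SGF 0.05 M pH 1.5, duplicate wells, shaken 90 min at 300 rpm. Filtrates analysed by HPLC with photodiode-array detection against seven-point standards (1–200 µM).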

Liver [5] = assay: Induction of nitric oxide production in Wistar rat liver homogenate assessed as nitrate level at 1 mM; format: functional, tissue-based; conditions: TDE = time-dependent effect
[6] = Metabolic stability in Sprague-Dawley rat plasma assessed as compound remaining after 120 mins by LC-MS/MS analysis; format: ADME, cell-free; conditions: read-out: Stability; summary of the method: as §2
Mus musculus [7] = assay: Antiinflammatory activity in Swiss albino mouse assessed as reduction in carrageenan-induced paw edema at 40 mg/kg, po relative to control; format: functional; set-up: scale not given: the % may be the effect or the level left
Summary of the method: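 Intraplantar carrageenan, compound po in CMC; volume of right hind paw measured 4 h after carrageenan injection and compared with saline/carrageenan-treated controls; percent oedema reduction.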

Mus musculus [8] = assay: Antihyperalgesic activity in Swiss albino mouse assessed as reduction in carrageenan-induced inflammation at 20 mg/kg, po after 120 mins relative to control; format: functional; set-up: scale not given: the % may be the effect or the level left
[9] = molecular target: T1, Prostaglandin G/H synthase 2 (Mus musculus, UniProt Q05769); assay: Inhibition of LPS-induced COX-2 in mouse J774 cells using arachidonic acid as substrate assessed as inhibition of prostaglandin E2 production preincubated for 15 mins followed by substrate addition measured after 30 mins by RIA; format: cell-based
T1 sequence (Q05769 whole entry): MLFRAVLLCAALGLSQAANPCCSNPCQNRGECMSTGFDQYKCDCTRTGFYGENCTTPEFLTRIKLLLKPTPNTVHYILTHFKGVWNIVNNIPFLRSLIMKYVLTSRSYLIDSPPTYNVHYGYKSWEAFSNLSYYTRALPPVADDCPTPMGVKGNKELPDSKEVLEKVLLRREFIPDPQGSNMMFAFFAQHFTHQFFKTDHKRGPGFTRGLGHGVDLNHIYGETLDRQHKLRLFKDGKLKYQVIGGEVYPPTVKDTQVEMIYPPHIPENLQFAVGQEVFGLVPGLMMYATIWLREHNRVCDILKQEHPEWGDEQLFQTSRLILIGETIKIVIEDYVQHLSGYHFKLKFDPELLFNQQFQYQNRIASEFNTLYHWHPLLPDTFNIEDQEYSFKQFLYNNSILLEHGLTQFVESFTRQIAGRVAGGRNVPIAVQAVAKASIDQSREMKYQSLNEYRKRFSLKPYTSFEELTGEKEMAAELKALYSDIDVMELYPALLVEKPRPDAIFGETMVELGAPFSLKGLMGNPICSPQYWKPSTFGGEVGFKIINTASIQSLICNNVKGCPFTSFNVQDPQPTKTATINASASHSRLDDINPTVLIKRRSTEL

[10] = Clearance in Wistar rat at 10 mg/kg, iv by LC-MS/MS analysis; format: ADME, organism-based; set-up: dose 10 mg/kg, route intravenous; conditions: in vivo
Summary of the method: (§3)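 Male Han Wistar rats, three per route, single 10 mg/kg/5 mL dose iv or po in 5% DMSO, 5% Cremophor EL, 0.1% Tween 80 in 150 mM phosphate buffer pH 7. Jugular-vein blood sampled, plasma methanol-precipitated, parent and hydroxy metabolite quantified by LC–MS/MS in positive ESI MRM mode (LLOQ 1–15 ng/mL).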

Rattus norvegicus = assay: Drug metabolism in Wistar rat plasma assessed as 2-(1-(4-fluorophenyl)-2-methyl-5-(4-(methylsulfonyl)phenyl)-1H-pyrrol-3-yl)-N-(2-hydroxyethyl)acetamide metabolite at 10 mg/kg, iv up to 6 hrs by LC-MS/MS analysis; format: ADME, organism-based; set-up: dose 10 mg/kg, route intravenous; conditions: in vivo; summary of the method: as §3
[11] = molecular target: T2, Prostaglandin G/H synthase 1 (Mus musculus) (UniProt P22437); assay: Inhibition of COX-1 in mouse J774 cells using arachidonic acid as substrate assessed as inhibition of prostaglandin E2 production at 10 uM preincubated for 15 mins followed by substrate addition measured after 30 mins by RIA; format: cell-based
T2 sequence (whole entry): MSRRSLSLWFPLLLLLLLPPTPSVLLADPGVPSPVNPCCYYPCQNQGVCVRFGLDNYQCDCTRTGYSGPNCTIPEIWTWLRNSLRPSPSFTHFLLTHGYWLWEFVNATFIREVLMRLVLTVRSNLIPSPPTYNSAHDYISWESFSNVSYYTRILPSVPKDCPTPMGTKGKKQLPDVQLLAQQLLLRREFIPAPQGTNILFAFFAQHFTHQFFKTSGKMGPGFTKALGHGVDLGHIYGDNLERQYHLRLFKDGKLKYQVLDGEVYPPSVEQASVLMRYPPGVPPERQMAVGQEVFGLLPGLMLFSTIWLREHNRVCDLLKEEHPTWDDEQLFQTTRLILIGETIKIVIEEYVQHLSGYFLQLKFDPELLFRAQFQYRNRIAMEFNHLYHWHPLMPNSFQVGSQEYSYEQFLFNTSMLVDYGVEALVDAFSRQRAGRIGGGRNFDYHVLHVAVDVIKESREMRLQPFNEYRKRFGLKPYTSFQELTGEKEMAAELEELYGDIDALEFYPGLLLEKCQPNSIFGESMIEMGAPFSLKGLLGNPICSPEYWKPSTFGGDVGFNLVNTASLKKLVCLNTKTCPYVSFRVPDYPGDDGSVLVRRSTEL
Summary of the method: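 J774 murine macrophages pretreated 15 min with compound (10 µM; lower concentrations 0.01–1 µM where needed), then incubated 30 min at 37 °C with 15 µM arachidonic acid; supernatant PGE2 measured by RIA. Triplicate wells, mean of three experiments of percent inhibition versus control; IC50 by sigmoidal fit.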

Liver [12] = assay: Induction of nitric oxide production in Wistar rat liver homogenate assessed as nitrite level at 1 mM; format: functional, tissue-based; conditions: TDE = time-dependent effect
[13] = Stability of the compound in simulated gastric fluid assessed as compound remaining at pH 1.5 after 30 mins by LC-MS/MS analysis; format: physicochemical; conditions: read-out: Stability; summary of the method: as §1

- remaining at 1 h [1]: 100%
- remaining at 1 h [3]: 100%
- solubility at 1.5 h [4]: 147 µM (≈ 69.9 µg/mL)
- remaining at 2 h [6]: 100%
- IC50 [9]: 249 nM
- clearance [10]: 10 mL/min
- Drug metabolism (Rattus norvegicus): Active
- inhibition [11]: 9%
- remaining at 0.5 h [13]: 100%
SMILES: Cc1c(CC(=O)NCCO[N+](=O)[O-])cc(-c2ccc(S(C)(=O)=O)cc2)n1-c1ccc(F)cc1
- Activity (Liver [2]): 38.3 µM
- Activity (Liver [5]): tde
- Activity (Mus musculus [7]): 10%
- Activity (Mus musculus [8]): 0%
- Activity (Liver [12]): tde
